The target of one assay is T1, Tankyrase 1/2 (Homo sapiens, UniProt Q9H2K2+O95271).
T1 sequence (Q9H2K2 whole entry): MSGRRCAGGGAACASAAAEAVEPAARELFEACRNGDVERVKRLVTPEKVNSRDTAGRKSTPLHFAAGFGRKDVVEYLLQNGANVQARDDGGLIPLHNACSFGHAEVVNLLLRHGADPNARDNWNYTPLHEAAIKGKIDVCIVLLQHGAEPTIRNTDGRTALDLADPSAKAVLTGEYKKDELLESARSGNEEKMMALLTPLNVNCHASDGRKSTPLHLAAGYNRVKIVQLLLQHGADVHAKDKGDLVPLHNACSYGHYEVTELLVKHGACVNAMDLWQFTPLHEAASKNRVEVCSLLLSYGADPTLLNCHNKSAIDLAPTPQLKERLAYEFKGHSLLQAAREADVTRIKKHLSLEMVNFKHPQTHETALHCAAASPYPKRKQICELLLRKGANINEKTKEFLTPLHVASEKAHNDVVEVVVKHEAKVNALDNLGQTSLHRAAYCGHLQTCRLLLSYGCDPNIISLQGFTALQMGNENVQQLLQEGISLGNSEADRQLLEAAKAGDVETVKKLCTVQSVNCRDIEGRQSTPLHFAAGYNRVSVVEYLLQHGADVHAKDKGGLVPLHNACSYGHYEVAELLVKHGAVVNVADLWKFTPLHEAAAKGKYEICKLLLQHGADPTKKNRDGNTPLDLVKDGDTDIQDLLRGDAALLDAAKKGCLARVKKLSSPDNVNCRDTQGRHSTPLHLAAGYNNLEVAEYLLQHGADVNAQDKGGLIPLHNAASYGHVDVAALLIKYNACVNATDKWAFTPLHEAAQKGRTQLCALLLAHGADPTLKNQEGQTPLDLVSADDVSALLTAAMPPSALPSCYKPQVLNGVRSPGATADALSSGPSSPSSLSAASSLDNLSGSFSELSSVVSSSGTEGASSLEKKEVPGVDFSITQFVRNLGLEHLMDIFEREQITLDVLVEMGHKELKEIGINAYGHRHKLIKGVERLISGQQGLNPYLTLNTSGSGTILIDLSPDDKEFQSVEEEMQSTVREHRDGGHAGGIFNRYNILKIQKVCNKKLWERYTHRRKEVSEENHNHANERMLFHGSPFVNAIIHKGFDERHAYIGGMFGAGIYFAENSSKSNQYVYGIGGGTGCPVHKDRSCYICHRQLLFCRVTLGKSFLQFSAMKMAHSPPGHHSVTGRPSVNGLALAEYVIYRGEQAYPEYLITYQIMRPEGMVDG
T1 sequence (O95271 whole entry): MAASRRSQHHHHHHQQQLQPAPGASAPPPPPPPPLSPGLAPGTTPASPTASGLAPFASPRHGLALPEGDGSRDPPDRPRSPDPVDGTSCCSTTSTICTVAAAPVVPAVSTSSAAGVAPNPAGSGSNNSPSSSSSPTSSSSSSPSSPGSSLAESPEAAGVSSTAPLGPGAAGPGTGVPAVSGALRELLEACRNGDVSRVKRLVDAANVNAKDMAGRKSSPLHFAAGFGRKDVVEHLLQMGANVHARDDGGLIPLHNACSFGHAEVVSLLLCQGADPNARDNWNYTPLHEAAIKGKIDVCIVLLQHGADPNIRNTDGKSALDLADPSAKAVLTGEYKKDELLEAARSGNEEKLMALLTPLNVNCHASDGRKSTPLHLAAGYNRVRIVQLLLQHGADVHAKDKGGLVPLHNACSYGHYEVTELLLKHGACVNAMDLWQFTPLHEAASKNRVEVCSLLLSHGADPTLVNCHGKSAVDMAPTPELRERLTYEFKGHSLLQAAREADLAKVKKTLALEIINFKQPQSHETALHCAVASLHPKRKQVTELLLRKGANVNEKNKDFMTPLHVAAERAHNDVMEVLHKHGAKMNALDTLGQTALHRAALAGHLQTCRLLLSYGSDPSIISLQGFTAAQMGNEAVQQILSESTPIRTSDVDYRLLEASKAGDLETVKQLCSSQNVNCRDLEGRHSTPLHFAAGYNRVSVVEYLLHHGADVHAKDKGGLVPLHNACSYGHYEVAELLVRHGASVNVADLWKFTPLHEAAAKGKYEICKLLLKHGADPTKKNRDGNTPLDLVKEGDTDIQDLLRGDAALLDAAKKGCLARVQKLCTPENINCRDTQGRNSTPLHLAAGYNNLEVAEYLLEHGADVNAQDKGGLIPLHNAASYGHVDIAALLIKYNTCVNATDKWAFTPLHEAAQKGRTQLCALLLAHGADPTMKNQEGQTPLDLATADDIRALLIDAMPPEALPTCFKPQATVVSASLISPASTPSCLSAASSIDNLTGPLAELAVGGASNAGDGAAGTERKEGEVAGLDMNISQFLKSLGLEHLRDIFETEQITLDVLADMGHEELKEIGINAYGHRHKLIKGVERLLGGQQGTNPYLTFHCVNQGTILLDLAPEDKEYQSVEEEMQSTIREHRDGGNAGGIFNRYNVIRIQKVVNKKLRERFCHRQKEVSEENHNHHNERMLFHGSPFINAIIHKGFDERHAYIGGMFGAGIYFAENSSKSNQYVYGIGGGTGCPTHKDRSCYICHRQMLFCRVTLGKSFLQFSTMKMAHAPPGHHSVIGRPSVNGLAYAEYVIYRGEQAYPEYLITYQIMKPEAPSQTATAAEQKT
Briefly: Inhibition of tankyrase in human DLD1 cells assessed as reduction in Wnt activity after 24 hrs by TCF-luciferase reporter gene assay. In kind it is cell-based. The settings on record: dld-1.

A further assay has as its system RKO. Briefly: Growth inhibition of Wnt-negative human RKO cells at >10 uM. In kind it is functional, cell-based.
Assay [1] has as its target T2, Poly [ADP-ribose] polymerase tankyrase-2 (Homo sapiens, UniProt Q9H2K2).
T2 sequence (Q9H2K2 whole entry): T1 sequence (Q9H2K2 whole entry)
The assay can be described thus: Inhibition of GST-tagged human recombinant TNKS2 incubated for 1 hr using NAD+, biotinylated NAD+ and activated DNA by luminescence based assay.

The target in assay [2] is Poly [ADP-ribose] polymerase 2 (Homo sapiens) (UniProt Q9UGN5). The assay can be described thus: Inhibition of human recombinant PARP2 incubated for 1 hr using histone substrate at 10 uM by luminescence based assay. An outline of the steps: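 Recombinant PARP enzyme reactions were run in duplicate for 1 h at rt on histone-coated plates in Tris·HCl pH 8.0 buffer with NAD+, biotinylated NAD+ and activated DNA. Detection used streptavidin-HRP for 30 min at rt, then a chemiluminescent developer. % inhibition = 100 − % activity, scaled between the no-compound (100%) and no-enzyme (0%) signals.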

The values below come from ChEMBL document CHEMBL3351316, “Scaffold hopping approach on the route to selective tankyrase inhibitors” (Eur J Med Chem, 2014).

The source made the active and inactive calls. No cut-off for these calls is given here.

Sequence of Poly [ADP-ribose] polymerase 2 (Homo sapiens) (Q9UGN5 whole entry): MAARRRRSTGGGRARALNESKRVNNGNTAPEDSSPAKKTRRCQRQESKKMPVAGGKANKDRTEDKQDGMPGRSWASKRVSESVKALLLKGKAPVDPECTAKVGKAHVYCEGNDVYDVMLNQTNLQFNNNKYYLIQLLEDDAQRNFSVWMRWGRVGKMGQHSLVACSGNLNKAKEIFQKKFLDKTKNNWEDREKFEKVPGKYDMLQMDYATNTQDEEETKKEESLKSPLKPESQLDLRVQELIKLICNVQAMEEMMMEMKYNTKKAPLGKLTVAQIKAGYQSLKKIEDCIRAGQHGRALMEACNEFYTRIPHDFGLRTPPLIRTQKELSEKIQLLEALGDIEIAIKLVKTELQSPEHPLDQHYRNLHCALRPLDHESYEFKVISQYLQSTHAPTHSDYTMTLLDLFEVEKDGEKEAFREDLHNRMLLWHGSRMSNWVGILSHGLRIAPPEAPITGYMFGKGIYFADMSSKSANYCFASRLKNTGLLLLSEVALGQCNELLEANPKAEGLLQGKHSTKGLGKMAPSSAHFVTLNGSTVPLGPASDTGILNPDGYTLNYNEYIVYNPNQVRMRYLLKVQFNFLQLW

A word on the IC50: it is the concentration that gives 50% inhibition. What is called inhibition is the percentage by which the read-out fell short of the control. `CC(C)(C)c1ccc(-c2nc3c(sc4ccccc43)c(=O)[nH]2)cc1`: the half-maximal inhibitory concentration (IC50) at Tankyrase 1/2 worked out at 832 nM; in assay [1], 28.6 nM. In the assay with RKO, the “growth inhibition (GI)” value was “Active”. Also, in assay [2], the inhibition amounted to 0%.
